According to ChEMBL document CHEMBL3588752, “Synthesis and in Vitro Anticancer Activity of the First Class of Dual Inhibitors of REV-ERBβ and Autophagy” (J Med Chem, 2015):
Activity calls are given as the source filed them. The rule behind the calls is not given here.

Tests used:
BT-474 [1] = experiment: Cytotoxicity against human BT474 cells assessed as reduction in cell number incubated for 72 hrs; format: functional, cell-based; conditions: BT-474, 72 h
How it was run: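 Cells seeded at 2000/well and left overnight, then exposed 72 h to seven 3-fold serial dilutions from 100 µM. Cell number read by CyQUANT DNA dye (independent of metabolism), relative to vehicle as 100%. BT-474 grown in high-glucose DMEM, 4 mM L-glutamine, 10% FBS, 0.25 mM pyruvate.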

HMEC = experiment: Cytotoxicity against HMEC cells assessed as reduction in cell number incubated for 72 hrs; format: cell-based; conditions: Homo sapiens
[2] = biological target: T1, Nuclear receptor subfamily 1 group D member 2 (Homo sapiens) (UniProt Q14995); experiment: Inhibition of REV-ERBbeta in human BT474 cells assessed as increase in BMAL1 expression at 10 uM incubated for 16 hrs by immunoblot method; conditions: BT-474
T1 sequence (whole entry): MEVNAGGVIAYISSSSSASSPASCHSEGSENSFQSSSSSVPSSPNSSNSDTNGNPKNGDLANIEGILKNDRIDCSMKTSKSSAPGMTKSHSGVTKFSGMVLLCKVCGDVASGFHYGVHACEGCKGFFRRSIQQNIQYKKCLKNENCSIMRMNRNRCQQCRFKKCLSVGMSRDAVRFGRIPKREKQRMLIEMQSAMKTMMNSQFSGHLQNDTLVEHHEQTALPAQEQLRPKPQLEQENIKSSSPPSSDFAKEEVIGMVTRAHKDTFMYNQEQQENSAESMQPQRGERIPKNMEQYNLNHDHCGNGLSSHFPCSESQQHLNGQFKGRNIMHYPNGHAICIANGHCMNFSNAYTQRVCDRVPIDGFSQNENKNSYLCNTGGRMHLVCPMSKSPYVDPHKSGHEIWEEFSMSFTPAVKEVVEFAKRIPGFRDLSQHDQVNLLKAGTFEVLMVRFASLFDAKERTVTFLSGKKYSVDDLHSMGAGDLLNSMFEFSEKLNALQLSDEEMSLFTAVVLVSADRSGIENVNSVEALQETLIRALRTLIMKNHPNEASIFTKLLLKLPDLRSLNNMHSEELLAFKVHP

[3] = Toxicity against human BT474 cells assessed as reduction in cell number at 10 uM incubated for 16 hrs; format: cell-based; conditions: bt-474, 16 h
BT-474 [4] = experiment: Lysosomotropic activity in human BT474 cells assessed as […] incubated for 24 hrs by lysosomotropy assay; format: functional, cell-based; conditions: BT-474, 24 h
How it was run: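 Seeded at 2000 cells/well overnight, then treated. Lysosomal staining (LysoTracker fluorescence) measured 24 h post-treatment. IC50 from concentration–response plots, mean ± SEM, N ≥ 6.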

BT-474 [5] = experiment: Inhibition of autophagy in human BT474 cells assessed as increase in LC3-II protein levels at 10 uM by immunoblot method; format: functional, cell-based
How it was run: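 BT-474 exposed 4 h at 10 µM. Protein extracted in RIPA buffer and immunoblotted for LC3B and GAPDH in TBS-T with 5% BSA. HRP secondary at 1:20000, ECL detection. Band densitometry reported as LC3B/GAPDH ratio.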

[6] = biological target: T2, Nuclear receptor subfamily 1 group D member 2 (Homo sapiens, UniProt Q14995); experiment: Inhibition of REV-ERBbeta (unknown origin) expressed in HEK293 cells incubated for 24 hrs assessed as inhibition of receptor-mediated transcriptional repression by REV-ERB luciferase reporter assay; format: cell-based
T2 sequence (Q14995 whole entry): T1 sequence (whole entry)
How it was run: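 HEK-293 co-transfected with a REV-ERBβ expression plasmid and a reporter with two REV-ERB response elements driving Cypridina luciferase. Compounds added the next day; luciferase activity read after 24 h. IC50 from concentration–response plots, mean ± SEM, N ≥ 6.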

HepG2 [7] = experiment: Inhibition of autophagy in human HepG2 cells assessed as increase in GFP/RFP/LC3 chimera protein levels at 30 uM incubated for 4 hrs by fluorescent microscopy; format: functional, cell-based
How it was run: (§1)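 Cells transduced with LC3 fused to acid-sensitive GFP and acid-insensitive RFP. Compound or DMSO vehicle added 48 h post-transduction. After 4 h, GFP and RFP fluorescent dots counted by fluorescence microscopy.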

LNCaP [8] = experiment: Cytotoxicity against human LNCAP cells assessed as reduction in cell number incubated for 72 hrs; format: functional, cell-based
How it was run: (§2)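 RPMI-1640 with 4 mM L-glutamine and 10% FBS for culture. 2000 cells/well seeded overnight, then 72 h exposure to seven 3-fold dilutions (top 100 µM; top 900 µM for the reference autophagy inhibitor in MDA-MB-361). Cell number by CyQUANT relative to vehicle. IC50 from concentration–response curves, mean ± SEM, n ≥ 6.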

LNCaP [9] = experiment: Inhibition of autophagy in human LNCAP cells assessed as increase in GFP/RFP/LC3 chimera protein levels at 30 uM incubated for 4 hrs by fluorescent microscopy; format: functional, cell-based; how it was run: as §1
HepG2 [10] = experiment: Potency index, ratio of IC50 for chloroquine to IC50 for test compound against human HepG2 cells assessed as reduction in cell number incubated for 72 hrs; format: functional
How it was run: (§3)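 HepG2 was grown in high-glucose DMEM with 4 mM L-glutamine, 10% FBS and 0.5 mM pyruvate; LNCaP in RPMI-1640 with 4 mM L-glutamine and 10% FBS. Cells were seeded at 2000/well, left overnight, then given seven 3-fold dilutions from 100 µM for 72 h. Cell number was read by CyQUANT DNA stain against vehicle (100%). IC50s came from log(inhibitor)–response fits, ≥6 experiments, and chloroquine IC50 was divided by test IC50.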

HepG2 [11] = experiment: Cytotoxicity against human HepG2 cells assessed as reduction in cell number incubated for 72 hrs; format: functional, cell-based; conditions: HepG2, 72 h
How it was run: (§4)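 Grown in high-glucose DMEM with 4 mM L-glutamine, 10% FBS and 0.5 mM sodium pyruvate. Seeded at 2000 cells/well overnight, then treated 72 h with seven 3-fold dilutions from 100 µM. Cell number by CyQUANT, % of vehicle. IC50 by log(inhibitor)–response fit, mean ± SEM, n ≥ 6.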

MCF7 = experiment: Cytotoxicity against human MCF7 cells assessed as reduction in cell number incubated for 72 hrs; format: functional, cell-based; conditions: MCF7, 72 h; how it was run: as §4
[12] = biological target: T1, Nuclear receptor subfamily 1 group D member 2 (Homo sapiens); experiment: Inhibition of REV-ERBbeta in human SKBR3 cells assessed as […] at 10 uM incubated for 16 hrs by immunoblot method; format: cell-based; conditions: SK-BR-3
[13] = Cytotoxicity against human SKBR3 cells assessed as reduction in cell number incubated for 72 hrs; format: functional, cell-based; conditions: SK-BR-3, 72 h
How it was run: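 McCoy's medium plus 10% FBS; 2000 cells/well, overnight attachment, 72 h treatment with seven 3-fold dilutions from 100 µM (900 µM top for the reference autophagy inhibitor). CyQUANT cell number as % of vehicle. IC50 by log(inhibitor)–response fitting, mean ± SEM of ≥6 experiments.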

LNCaP [14] = experiment: Potency index, ratio of IC50 for chloroquine to IC50 for test compound against human LNCAP cells assessed as reduction in cell number incubated for 72 hrs; format: functional; how it was run: as §3
[15] = biological target: T1, Nuclear receptor subfamily 1 group D member 2 (Homo sapiens); experiment: Inhibition of REV-ERBbeta in human HepG2 cells assessed as […] at 10 uM incubated for 16 hrs by immunoblot method; format: cell-based
[16] = biological target: T1, Nuclear receptor subfamily 1 group D member 2 (Homo sapiens); experiment: Inhibition of REV-ERBbeta in human LNCAP cells assessed as […] at 10 uM incubated for 16 hrs by immunoblot method; format: cell-based
MDA-MB-361 = experiment: Cytotoxicity against human MDA-MB-361 cells assessed as reduction in cell number incubated for 72 hrs; format: functional, cell-based; conditions: MDA-MB-361, 72 h; how it was run: as §2
SK-BR-3 = experiment: Inhibition of autophagy in human SKBR3 cells assessed as increase in GFP/RFP/LC3 chimera protein levels at 30 uM incubated for 4 hrs by fluorescent microscopy; format: functional, cell-based; how it was run: as §1

Row | SMILES | IC50 (BT-474 [1]) [µM] | IC50 (HMEC) [µM] | other results
1 | CN1CCN(Cc2cc(CNCc3ccccc3F)ccc2O)CC1 | > 100 |  | 
2 | COc1ccccc1C1(NCc2ccc(O)c(CN3CCN(C)CC3)c2)CCCC1 | 31.1 | 17.4 | 
3 | CN1CCN(Cc2cc(CNC3(c4ccccc4F)CCCCC3)ccc2O)CC1 | 30.7 | > 100 | 
4 | Oc1ccc(CNC2(c3ccccc3F)CCCC2)cc1CN1CCCCC1 | 35.6 | > 100 | 
5 | CCN(CC)Cc1cc(CNC2(c3ccccc3F)CCCC2)ccc1O | > 100 |  | 
6 | COc1cccc(C2(NCc3ccc(O)c(CN4CCN(C)CC4)c3)CCCC2)c1 | 11.8 | 13.1 | 
7 | CN1CCN(Cc2cc(CNC3(c4ccccc4F)CCCC3)ccc2O)CC1 | 30.1 | > 100 | inhibition [2]: Active; Activity [3]: Non-toxic; IC50 (BT-474 [4]): 10 µM; inhibition (BT-474 [5]): Active; IC50 [6]: 17.5 µM
8 | CN1CCN(Cc2cc(CNC3(c4cccc(F)c4)CCCC3)ccc2O)CC1 | 14.2 | > 100 | 
9 | CN1CCN(Cc2cc(C(=O)NC3(c4ccccc4F)CCCC3)ccc2O)CC1 | > 100 |  | 
10 | CN1CCC(Cc2cccc(CNC3(c4ccc(F)cc4)CCCC3)c2)CC1 | 2.1 | > 100 | inhibition (HepG2 [7]): Active; IC50 (LNCaP [8]): 8.68 µM; inhibition [2]: Active; Activity [3]: Non-toxic; IC50 (BT-474 [4]): 10 µM; inhibition (BT-474 [5]): Active; inhibition (LNCaP [9]): Active; Ratio IC50 (HepG2 [10]): 10; IC50 (HepG2 [11]): 2.73 µM; IC50 [6]: 1.34 µM; IC50 (MCF7): 2.19 µM; inhibition [12]: Active; IC50 [13]: 16 µM; Ratio IC50 (LNCaP [14]): 4; inhibition [15]: Active; inhibition [16]: Active; IC50 (MDA-MB-361): 30.6 µM; inhibition (SK-BR-3): Active
11 | CC(NCc1ccc(O)c(CN2CCN(C)CC2)c1)c1ccccc1F (stereo not drawn) | > 100 |  | 
12 | COc1ccc(CNC2(c3ccccc3F)CCCC2)cc1CN1CCN(C)CC1 | > 100 |  | 
13 | CN1CCN(Cc2cc(CNC3(c4ccccc4F)CCC3)ccc2O)CC1 | > 100 |  | 
14 | Fc1ccccc1C1(NCc2cccc(CN3CCCCC3)c2)CCCC1 | 40 | > 100 | 
15 | CC(C)N1CCN(Cc2cc(CNC3(c4ccccc4F)CCCC3)ccc2O)CC1 | 33.3 | > 100 | 
16 | CN1CCN(Cc2cc(CNC(C)(C)c3ccccc3F)ccc2O)CC1 | > 100 |  | 
